# Legend:
# Type in all cases: functional
# TK-10 = test: Cytotoxicity against human TK10 cells assessed as cell growth at 10 uM; details: Homo sapiens, TK-10; read-out: Activity
# How it was run: (§1)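 Single-dose screen at 10 μM across the 60-cell-line panel. Cells grown in RPMI 1640 with 5% FBS and 2 mM L-glutamine, seeded at 5,000–40,000 cells/well according to doubling time, and treated 24 h later. Exposure lasted 48 h at 37 °C, 5% CO₂. Adherent cells were fixed with cold TCA, suspension cells were fixed settled, and both were stained with SRB and read at 515 nm. Growth % was recorded, with inhibition % = 100 − growth %.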
# [1] = Growth inhibition of human NCI60 cells at 10 uM after 48 hrs by sulforhodamine B assay relative to control; details: Homo sapiens, NCI60, 48 h; read-out: GI
# How it was run: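 Single 10 µM dose across the 60-line panel for 48 h, with the same culture, TCA fixation and SRB 515 nm read-out. Inhibition % = 100 − growth %, given as the mean over the 60 cell lines.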
# SF-268 = test: Cytotoxicity against human SF268 cells assessed as cell growth at 10 uM; details: Homo sapiens, SF-268; read-out: Activity; how it was run: as §1
# NCI-H226 = test: Cytotoxicity against human NCI-H226 cells assessed as cell growth at 10 uM; details: Homo sapiens, NCI-H226; read-out: Activity; how it was run: as §1
# OVCAR-3 = test: Cytotoxicity against human OVCAR-3 cells assessed as cell growth at 10 uM; details: Homo sapiens, OVCAR-3; read-out: Activity; how it was run: as §1
# MDA-MB-231 = test: Cytotoxicity against human MDA-MB-231 cells assessed as cell growth at 10 uM; details: Homo sapiens, MDA-MB-231; read-out: Activity; how it was run: as §1
# COLO 205 = test: Cytotoxicity against human COLO205 cells assessed as cell growth at 10 uM; details: Homo sapiens, COLO 205; read-out: Activity
# How it was run: (§2)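 Single-concentration screen at 10 μM across the 60-cell-line panel (nine tissue types); growth percentage recorded per cell line, with inhibition taken as 100 minus growth percentage.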
# IGROV-1 = test: Cytotoxicity against human IGROV1 cells assessed as cell growth at 10 uM; details: Homo sapiens, IGROV-1; read-out: Activity; how it was run: as §1
# HCT-15 = test: Cytotoxicity against human HCT15 cells assessed as cell growth at 10 uM; details: Homo sapiens, HCT-15; read-out: Activity; how it was run: as §2
# A498 = test: Cytotoxicity against human A498 cells assessed as cell growth at 10 uM; details: Homo sapiens, A498; read-out: Activity; how it was run: as §2
# SW-620 = test: Cytotoxicity against human SW620 cells assessed as cell growth at 10 uM; details: Homo sapiens, SW-620; read-out: Activity; how it was run: as §1
# UO-31 = test: Cytotoxicity against human UO31 cells assessed as cell growth at 10 uM; details: Homo sapiens, UO-31; read-out: Activity; how it was run: as §1
# HCC 2998 = test: Cytotoxicity against human HCC2998 cells assessed as cell growth at 10 uM; details: Homo sapiens, HCC 2998; read-out: Activity; how it was run: as §2
# NCI/ADR-RES = test: Cytotoxicity against human NCI/ADR-RES cells assessed as cell growth at 10 uM; details: Homo sapiens, NCI/ADR-RES; read-out: Activity; how it was run: as §1
# T47D = test: Cytotoxicity against human T47D cells assessed as cell growth at 10 uM; details: Homo sapiens, T47D; read-out: Activity; how it was run: as §1
# BT-549 = test: Cytotoxicity against human BT549 cells assessed as cell growth at 10 uM; details: Homo sapiens, BT-549; read-out: Activity; how it was run: as §2
# 786-0 = test: Cytotoxicity against human 786-0 cells assessed as cell growth at 10 uM; details: Homo sapiens, 786-0; read-out: Activity; how it was run: as §2
# OVCAR-5 = test: Cytotoxicity against human OVCAR5 cells assessed as cell growth at 10 uM; details: Homo sapiens, OVCAR-5; read-out: Activity; how it was run: as §1
# OVCAR-4 = test: Cytotoxicity against human OVCAR4 cells assessed as cell growth at 10 uM; details: Homo sapiens, OVCAR-4; read-out: Activity; how it was run: as §1
# UACC-257 = test: Cytotoxicity against human UACC257 cells assessed as cell growth at 10 uM; details: Homo sapiens, UACC-257; read-out: Activity; how it was run: as §1
# K562 = test: Cytotoxicity against human K562 cells assessed as cell growth at 10 uM; details: Homo sapiens, K562; read-out: Activity; how it was run: as §1
# PC-3 = test: Cytotoxicity against human PC3 cells assessed as cell growth at 10 uM; details: Homo sapiens, PC-3; read-out: Activity; how it was run: as §1
# HCT-116 = test: Cytotoxicity against human HCT116 cells assessed as cell growth at 10 uM; details: Homo sapiens, HCT-116; read-out: Activity; how it was run: as §2
# SK-MEL-2 = test: Cytotoxicity against human SK-MEL-2 cells assessed as cell growth at 10 uM; details: Homo sapiens, SK-MEL-2; read-out: Activity; how it was run: as §1
# HT-29 = test: Cytotoxicity against human HT-29 cells assessed as cell growth at 10 uM; details: Homo sapiens, HT-29; read-out: Activity; how it was run: as §2
# NCI-H460 = test: Cytotoxicity against human NCI-H460 cells assessed as cell growth at 10 uM; details: Homo sapiens, NCI-H460; read-out: Activity; how it was run: as §1
# MCF7 = test: Cytotoxicity against human MCF7 cells assessed as cell growth at 10 uM; details: Homo sapiens, MCF7; read-out: Activity; how it was run: as §1
# Malme-3M = test: Cytotoxicity against human MALME-3M cells assessed as cell growth at 10 uM; details: Homo sapiens, Malme-3M; read-out: Activity; how it was run: as §1
# HOP-62 = test: Cytotoxicity against human HOP62 cells assessed as cell growth at 10 uM; details: Homo sapiens, HOP-62; read-out: Activity; how it was run: as §2
# KM12 = test: Cytotoxicity against human KM12 cells assessed as cell growth at 10 uM; details: Homo sapiens, KM12; read-out: Activity; how it was run: as §1
# MDA-MB-468 = test: Cytotoxicity against human MDA-MB-468 cells assessed as cell growth at 10 uM; details: Homo sapiens, MDA-MB-468; read-out: Activity; how it was run: as §1
# OVCAR-8 = test: Cytotoxicity against human OVCAR8 cells assessed as cell growth at 10 uM; details: Homo sapiens, OVCAR-8; read-out: Activity; how it was run: as §1
# UACC-62 = test: Cytotoxicity against human UACC62 cells assessed as cell growth at 10 uM; details: Homo sapiens, UACC-62; read-out: Activity; how it was run: as §1
# SK-MEL-5 = test: Cytotoxicity against human SK-MEL-5 cells assessed as cell growth at 10 uM; details: Homo sapiens, SK-MEL-5; read-out: Activity; how it was run: as §1
# NCI-H322M = test: Cytotoxicity against human NCI-H322M cells assessed as cell growth at 10 uM; details: Homo sapiens, NCI-H322M; read-out: Activity; how it was run: as §1
# SK-OV-3 = test: Cytotoxicity against human SKOV3 cells assessed as cell growth at 10 uM; details: Homo sapiens, SK-OV-3; read-out: Activity; how it was run: as §1
# EKVX = test: Cytotoxicity against human EKVX cells assessed as cell growth at 10 uM; details: Homo sapiens, EKVX; read-out: Activity; how it was run: as §2
# NCI-H23 = test: Cytotoxicity against human NCI-H23 cells assessed as cell growth at 10 uM; details: Homo sapiens, NCI-H23; read-out: Activity; how it was run: as §1
smiles,measurement,setting,value
O=C(Nc1cc(C(F)(F)F)cc(C(F)(F)F)c1)Nc1nccc(-c2ccc(Nc3ccccc3)nc2)n1,growth at 10 µM,TK-10,123%
same,inhibition of growth at 10 µM,[1],-6.98%
same,growth at 10 µM,SF-268,117%
same,growth at 10 µM,NCI-H226,104%
same,growth at 10 µM,OVCAR-3,124%
same,growth at 10 µM,MDA-MB-231,93.4%
same,growth at 10 µM,COLO 205,136%
same,growth at 10 µM,IGROV-1,105%
same,growth at 10 µM,HCT-15,108%
same,growth at 10 µM,A498,107%
same,growth at 10 µM,SW-620,98.8%
same,growth at 10 µM,UO-31,91.6%
same,growth at 10 µM,HCC 2998,109%
same,growth at 10 µM,NCI/ADR-RES,108%
same,growth at 10 µM,T47D,110%
same,growth at 10 µM,BT-549,111%
same,growth at 10 µM,786-0,112%
same,growth at 10 µM,OVCAR-5,87%
same,growth at 10 µM,OVCAR-4,114%
same,growth at 10 µM,UACC-257,112%
same,growth at 10 µM,K562,93.6%
same,growth at 10 µM,PC-3,93.5%
same,growth at 10 µM,HCT-116,93.2%
same,growth at 10 µM,SK-MEL-2,101%
same,growth at 10 µM,HT-29,94.4%
same,growth at 10 µM,NCI-H460,103%
same,growth at 10 µM,MCF7,99.6%
same,growth at 10 µM,Malme-3M,151%
same,growth at 10 µM,HOP-62,103%
same,growth at 10 µM,KM12,117%
same,growth at 10 µM,MDA-MB-468,108%
same,growth at 10 µM,OVCAR-8,103%
same,growth at 10 µM,UACC-62,101%
same,growth at 10 µM,SK-MEL-5,107%
same,growth at 10 µM,NCI-H322M,144%
same,growth at 10 µM,SK-OV-3,83.3%
same,growth at 10 µM,EKVX,134%
same,growth at 10 µM,NCI-H23,108%
